From BindingDB's records for doi:10.1021/jm0510629 (University of Houston, 2006)

How the values were obtained:
[1] = biological target: T1, Integrase (Human immunodeficiency virus 1, UniProt Q7ZJM1); assay: Inhibition of 3'-processing activity of HIV1 integrase
Summary of the method: (§1)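 Then 20 nM 5′-32P-labeled 21-mer oligonucleotide added for 1 h. Quenched with formamide loading dye. % inhibition from 19-mer (3′-processing) or strand transfer product fractions versus DNA-alone and DNA+IN controls. IC50 from log concentration versus % inhibition plot.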

[2] = biological target: T1, Integrase; assay: Inhibition of strand transfer activity of HIV1 integrase; summary of the method: as §1

T1 sequence (Q7ZJM1 whole entry): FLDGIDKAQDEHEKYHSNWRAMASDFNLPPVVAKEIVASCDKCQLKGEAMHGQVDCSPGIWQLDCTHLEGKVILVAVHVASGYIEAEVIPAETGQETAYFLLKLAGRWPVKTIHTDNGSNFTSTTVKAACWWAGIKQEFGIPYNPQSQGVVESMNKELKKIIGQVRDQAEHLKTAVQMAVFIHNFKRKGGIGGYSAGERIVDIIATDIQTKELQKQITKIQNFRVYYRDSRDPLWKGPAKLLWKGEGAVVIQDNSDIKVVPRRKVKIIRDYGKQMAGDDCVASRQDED

SMILES | IC50 [1] | IC50 [2]
NCCCCCCNC(=O)c1c(O)c2ccccc2oc1=O [N-(6-aminohexyl)-4-hydroxy-2-oxo-2H-chromene-3-carboxamide] | > 100 µM | > 100 µM
O=C1C(=O)N(CCCN2CCOCC2)C(c2ccccc2F)C1C(=O)c1ccc(F)cc1 (configuration not stated) [4-(4-fluorobenzoyl)-5-(2-fluorophenyl)-3-hydroxy-1-(3-morpholinopropyl)-1H-pyrrol-2(5H)-one] | > 1000 µM | > 1000 µM
COc1ccc(C2C(C(=O)c3ccc(F)cc3)C(=O)C(=O)N2CCN(C)C)cc1OC (configuration not stated) [5-(3,4-dimethoxyphenyl)-1-(2-(dimethylamino)ethyl)-4-(4-fluorobenzoyl)-3-hydroxy-1H-pyrrol-2(5H)-one] | > 1000 µM | > 1000 µM
CN(C)CCCN1C(=O)C(=O)C(C(=O)c2cccs2)C1c1cccs1 (configuration not stated) [1-(3-(dimethylamino)propyl)-3-hydroxy-5-(thiophen-2-yl)-4-(thiophene-2-carbonyl)-1H-pyrrol-2(5H)-one] | > 100 µM | > 100 µM
Cc1ccc(C(=O)C2C(=O)C(=O)N(CCN(C)C)C2c2ccccc2F)cc1 (configuration not stated) [1-(2-(dimethylamino)ethyl)-5-(2-fluorophenyl)-3-hydroxy-4-(4-methylbenzoyl)-1H-pyrrol-2(5H)-one] | > 1000 µM | > 1000 µM
COc1ccc(C2C(C(=O)c3ccccc3)C(=O)C(=O)N2CCCO)cc1OC (configuration not stated) [4-benzoyl-5-(3,4-dimethoxyphenyl)-3-hydroxy-1-(3-hydroxypropyl)-1H-pyrrol-2(5H)-one] | > 100 µM | > 100 µM
